# Assay results: ChEMBL document CHEMBL4715825, “Synthesis and biological evaluations of marine oxohexadecenoic acids: PPARα/γ dual agonism and anti-diabetic target gene effects” (Eur J Med Chem, 2018)
# The source made the active and inactive calls. The rule behind the calls is not given here.
# How the values were obtained:
# [1] = molecular target: T1, Peroxisome proliferator-activated receptor gamma (Homo sapiens, UniProt P37231); experiment: Agonist activity at recombinant human PPARgamma LBD (205 to 505 residues) expressed in African green monkey COS-1 cells incubated for 18 hrs by luciferase reporter gene assay; assay type: cell-based
# T1 sequence (P37231 whole entry): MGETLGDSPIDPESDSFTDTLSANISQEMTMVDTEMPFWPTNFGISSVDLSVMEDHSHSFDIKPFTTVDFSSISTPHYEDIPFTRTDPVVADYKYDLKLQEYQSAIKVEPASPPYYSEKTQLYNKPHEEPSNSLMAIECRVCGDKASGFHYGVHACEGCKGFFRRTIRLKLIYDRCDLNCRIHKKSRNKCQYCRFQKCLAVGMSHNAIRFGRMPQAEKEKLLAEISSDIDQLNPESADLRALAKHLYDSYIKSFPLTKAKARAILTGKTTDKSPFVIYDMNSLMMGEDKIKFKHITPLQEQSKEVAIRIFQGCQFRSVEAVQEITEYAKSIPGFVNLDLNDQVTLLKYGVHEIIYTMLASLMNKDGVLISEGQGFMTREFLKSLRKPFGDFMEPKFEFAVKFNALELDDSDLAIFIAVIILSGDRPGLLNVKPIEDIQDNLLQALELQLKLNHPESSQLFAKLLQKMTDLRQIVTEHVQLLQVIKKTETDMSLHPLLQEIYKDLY
# Procedure, shortened: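 Transient Gal4 one-hybrid assay in COS-1 cells (7×10^4 per well), transfected 24 h after seeding. Plasmids were Gal4-DBD fused to the human nuclear receptor LBD, a 5×UAS-SV40 luciferase reporter and pRL-CMV Renilla control. Ligand in DMSO (final 0.1%) was added 5 h post-transfection. Dual-luciferase activity was read after 18 h, expressed as RLU, from three biological replicates in quadruplicate.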
# [2] = molecular target: T2, Peroxisome proliferator-activated receptor alpha (Homo sapiens) (UniProt Q07869); experiment: Agonist activity at human PPARalpha in human HuH-7 cells assessed as increase in ANGPTL4 gene expression at 50 uM incubated for 24 hrs by SYBR-green based qPCR analysis; assay type: cell-based; details: filed as agonist
# T2 sequence (whole entry): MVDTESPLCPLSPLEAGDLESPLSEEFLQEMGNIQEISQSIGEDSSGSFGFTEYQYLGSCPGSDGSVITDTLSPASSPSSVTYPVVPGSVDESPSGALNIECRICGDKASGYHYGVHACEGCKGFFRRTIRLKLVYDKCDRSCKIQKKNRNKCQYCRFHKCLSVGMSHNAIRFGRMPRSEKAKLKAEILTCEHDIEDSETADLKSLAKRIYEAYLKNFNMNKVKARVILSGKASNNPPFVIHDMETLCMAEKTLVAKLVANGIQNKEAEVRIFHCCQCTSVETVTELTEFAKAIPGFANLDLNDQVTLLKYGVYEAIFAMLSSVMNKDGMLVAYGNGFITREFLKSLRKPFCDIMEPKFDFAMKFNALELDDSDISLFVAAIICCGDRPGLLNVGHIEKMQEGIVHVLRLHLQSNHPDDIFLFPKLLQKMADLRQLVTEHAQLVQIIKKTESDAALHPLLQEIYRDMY
# Procedure, shortened: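 Cells were seeded at 2×10^5 per well and treated 24 h later with compound in DMSO (final 0.1%). The next day, cells were washed and scraped into RLT buffer. RNA was isolated, and target gene mRNA was quantified by SYBR-green qPCR with specific primers.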
# [3] = molecular target: T2, Peroxisome proliferator-activated receptor alpha (Homo sapiens); experiment: Agonist activity at human PPARalpha in 8 day differentiated human SGBS cells assessed as increase in […] gene expression at 25 uM incubated for 24 hrs by SYBR-green based qPCR analysis; assay type: cell-based; details: filed as agonist
# Procedure, shortened: (§1)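 SGBS preadipocytes were seeded at passage P6-P8 and grown to confluence. They were differentiated for 4 days in Quickdiff (3FC plus dexamethasone, IBMX and rosiglitazone), then kept in 3FC with medium renewed every fourth day. On day 8, cells were stimulated for 24 h in 3FC with compound:BSA or rosiglitazone. SYBR-green qPCR used gene-specific primers. Data are mean ± SEM of three biological replicates in duplicate.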
# SGBS [4] = experiment: Induction of adipogenesis in 8 day differentiated human SGBS cells assessed as increase in CEBPA mRNA expression at 25 uM measured upto 12 days by qRT-PCR analysis; assay type: functional, cell-based; details: time day <=12
# Procedure, shortened: (§2)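 SGBS cells were grown to confluence (day 0). Quickdiff medium was supplemented with compound or rosiglitazone for 4 days, followed by 3FC medium. DMSO or DMSO:BSA served as control. RNA was harvested on days 0, 4, 8 and 12, and expression was measured by SYBR-green qPCR. Data are mean ± SEM of at least three biological replicates in duplicate.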
# SGBS [5] = experiment: Induction of adipogenesis in 8 day differentiated human SGBS cells assessed as increase in CD36 mRNA expression at 25 uM measured upto 12 days by qRT-PCR analysis; assay type: functional, cell-based; details: time day <=12; procedure, shortened: as §2
# SGBS [6] = experiment: Induction of adipogenesis in 8 day differentiated human SGBS cells assessed as increase in SCD1 mRNA expression at 25 uM measured upto 12 days by qRT-PCR analysis; assay type: functional, cell-based; details: time day <=12; procedure, shortened: as §2
# SGBS [7] = experiment: Induction of adipogenesis in 8 day differentiated human SGBS cells assessed as increase in ADIPOQ mRNA expression at 25 uM measured over 12 days by qRT-PCR analysis; assay type: functional, cell-based; details: time 12.0 day; procedure, shortened: as §2
# SGBS [8] = experiment: Effect on diabetic complication pathway in 8 day differentiated human SGBS cells assessed as downregulation of AGE-RAGE signalling genes at 25 uM incubated for 8 days by Illumina sequencing method; assay type: functional, cell-based
# Procedure, shortened: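 SGBS cells were differentiated 4 days in Quickdiff supplemented with compound:BSA or rosiglitazone, then 4 days in 3FC. Total RNA was extracted, and strand-specific TruSeq libraries were sequenced on NextSeq 500 (2×75 bp paired-end). Reads were aligned to hg19 with Tophat/Bowtie and counted as RPKM by Cufflinks. Values are log2 fold over day 0 cells, grouped into KEGG gene sets (n = 2-4).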
# [9] = molecular target: T3, Peroxisome proliferator-activated receptor gamma (Homo sapiens) (UniProt P37231); experiment: Agonist activity at human PPARgamma in 8 day differentiated human SGBS cells assessed as increase in ADIPOQ gene expression at 25 uM incubated for 24 hrs by SYBR-green based qPCR analysis; assay type: cell-based; details: filed as agonist; procedure, shortened: as §1
# T3 sequence (whole entry): T1 sequence (P37231 whole entry)
# [10] = molecular target: T3, Peroxisome proliferator-activated receptor gamma (Homo sapiens); experiment: Agonist activity at human PPARgamma in 8 day differentiated human SGBS cells assessed as decrease in TNF gene expression at 25 uM incubated for 24 hrs by SYBR-green based qPCR analysis; assay type: cell-based; details: filed as agonist
smiles,measurement,setting,value
CCCCCCCC(=O)/C=C/CCCCCC(=O)O,EC50,[1],10 µM
same,Activity,[2],Active
same,Activity,[3],Active
same,Activity,SGBS [4],Active
same,Activity,SGBS [5],Active
same,Activity,SGBS [6],Active
same,Activity,SGBS [7],Active
same,Activity,SGBS [8],Active
same,Activity,[9],Active
same,Activity,[10],Active
CCCCC/C=C/C(=O)CCCCCCCC(=O)O,EC50,[1],8.5 µM
same,Activity,[2],Active
same,Activity,[3],Active
same,Activity,SGBS [4],Active
same,Activity,SGBS [5],Active
same,Activity,SGBS [6],Active
same,Activity,SGBS [7],Active
same,Activity,SGBS [8],Active
same,Activity,[9],Active
same,Activity,[10],Active
